Results reported in ChEMBL document CHEMBL1153939, “Novel antagonists of serotonin-4 receptors: synthesis and biological evaluation of pyrrolothienopyrazines” (Bioorg Med Chem, 2009).
Active and inactive are the calls of the source. No cut-off for these calls is given here.

What was measured:
[1] = target: T1, 5-hydroxytryptamine receptor 2C (Homo sapiens, UniProt P28335); assay: Displacement of [3H]mesulergine from human recombinant 5HT2C receptor
T1 sequence (P28335 whole entry): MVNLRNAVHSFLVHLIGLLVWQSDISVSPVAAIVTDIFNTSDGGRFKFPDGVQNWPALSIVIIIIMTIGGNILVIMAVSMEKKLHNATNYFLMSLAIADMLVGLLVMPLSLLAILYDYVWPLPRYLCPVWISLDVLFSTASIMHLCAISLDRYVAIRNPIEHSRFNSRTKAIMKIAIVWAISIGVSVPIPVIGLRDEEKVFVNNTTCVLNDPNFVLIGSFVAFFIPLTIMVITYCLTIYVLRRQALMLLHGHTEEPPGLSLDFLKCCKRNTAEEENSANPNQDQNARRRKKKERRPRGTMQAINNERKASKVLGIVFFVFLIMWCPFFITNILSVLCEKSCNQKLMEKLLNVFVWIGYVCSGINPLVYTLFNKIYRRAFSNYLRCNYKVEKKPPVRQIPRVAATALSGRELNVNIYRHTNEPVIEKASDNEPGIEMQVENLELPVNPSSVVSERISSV

[2] = target: 5-hydroxytryptamine receptor 7 (Homo sapiens, UniProt P34969); assay: Displacement of [3H]LSD form human recombinant 5HT7 receptor
In short: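 Membranes from sf9 cells expressing human 5-HT6 (14 µg/mL) or 5-HT7 (38 µg/mL) incubated 90 min at 27 °C with 2 nM [3H]LSD in 50 mM Tris-HCl containing 10 mM MgSO4 and 0.5 mM EDTA. Nonspecific binding defined with clozapine (10 and 250 µM).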

[3] = target: 5-hydroxytryptamine receptor 2B (Homo sapiens, UniProt P41595); assay: Displacement of [3H]mesulergine from human recombinant 5HT2B receptor
[4] = target: 5-hydroxytryptamine receptor 1B (Rattus norvegicus, UniProt P28564); assay: Displacement of [3H]5OH-tryptamine form 5HT1B receptor in rat cerebral cortex; format: tissue-based
[5] = target: Alpha-2C adrenergic receptor (Homo sapiens, UniProt P18825); assay: Displacement of [3H]RX821002 form human recombinant Alpha-2C adrenergic receptor
[6] = target: 5-hydroxytryptamine receptor 4 (Cavia porcellus, UniProt O70528); assay: Displacement of [3H]GR-113808 from 5HT4 receptor in guinea pig striatum membrane; format: cell membranes
In short: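 Guinea pig membranes (15 µg protein/mL) incubated 30 min at 37 °C with 0.6 nM [3H]GR113808 in 50 mM HEPES, pH 7.4, with fixed test concentrations. Nonspecific binding defined with 10 µM serotonin.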

[7] = target: Alpha-2A adrenergic receptor (Homo sapiens, UniProt P08913); assay: Displacement of [3H]RX821002 form human recombinant alpha2A adrenergic receptor
[8] = tested on: Mus musculus; assay: Inhibition of scopolamine-induced immediate working memory deficit in NMRI mouse at 0.3 to 3 mg/kg, ip by Y-maze test; format: functional, organism-based
In short: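 Spontaneous alternation in male NMRI mice. Compound given ip in saline at 0.3, 1 and 3 mg/kg, 30 min before testing, alone or with scopolamine 1 mg/kg; four groups per dose (saline/saline, saline/scopolamine, compound/saline, compound/scopolamine). Alternation % = actual alternations / (total arm entries − 2) × 100.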

[9] = tested on: Mus musculus; assay: Acute toxicity in NMRI mouse assessed as behavioral changes at subtoxic <1/4 dose of LD50, ip by CNS activity test; format: organism-based, Central nervous system; conditions: in vivo
In short: (§1)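 Male NMRI mice (20–24 g) given ip drug in saline (10 mL/kg), groups of 4. Behavioural and neurological changes scored against controls by a standardized observation technique at 30 min, 3 h and 24 h post-dose. Approximate LD50 derived from deaths counted at 24 h.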

[10] = target: T2, 5-hydroxytryptamine receptor 3A (Homo sapiens, UniProt P46098); assay: Antagonist activity at 5HT3 receptor in hybrid NG108-15 cells assessed as inhibition of 5HT-induced current by electrophysiology; format: functional, cell-based
T2 sequence (P46098 whole entry): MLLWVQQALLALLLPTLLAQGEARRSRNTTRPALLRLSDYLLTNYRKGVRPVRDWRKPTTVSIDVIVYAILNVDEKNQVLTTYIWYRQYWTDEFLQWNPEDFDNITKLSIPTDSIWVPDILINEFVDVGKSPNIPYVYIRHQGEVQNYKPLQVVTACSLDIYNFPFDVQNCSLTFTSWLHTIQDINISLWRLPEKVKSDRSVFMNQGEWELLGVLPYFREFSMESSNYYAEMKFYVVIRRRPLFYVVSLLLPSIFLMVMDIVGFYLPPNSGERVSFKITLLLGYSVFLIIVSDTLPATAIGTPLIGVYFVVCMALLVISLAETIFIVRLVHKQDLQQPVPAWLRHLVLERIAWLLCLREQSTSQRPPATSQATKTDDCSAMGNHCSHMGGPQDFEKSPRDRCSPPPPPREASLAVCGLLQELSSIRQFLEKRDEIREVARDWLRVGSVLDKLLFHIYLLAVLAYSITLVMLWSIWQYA
In short: (§2)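 NG108-15 cells grown in DMEM-HG with 5% FBS and HAT, then differentiated on polylysine glass with 2% DMSO for 48 h followed by ≥24 h with 1 mM dibutyryl-cAMP. Whole-cell recording at −60 mV in HEPES saline, pH 7.3, with a CsCl/CsMeSO3 pipette solution. 5-HT 50 µM applied by gravity every 2.5 min.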

[11] = target: 5-hydroxytryptamine receptor 3A (Homo sapiens) (UniProt P46098); assay: Antagonist activity at 5HT3 receptor in hybrid NG108-15 cells assessed as inhibition of 5HT-induced current treated 1 min prior to agonist treatment by electrophysiology; format: functional, cell-based; in short: as §2
[12] = tested on: Mus musculus; assay: Acute toxicity in NMRI mouse assessed as induction of convulsions at 100 to 300 mg/kg, ip by CNS activity test; format: organism-based, Central nervous system; parameters: dose 100-300 mg/kg, route intraperitoneal; conditions: in vivo; in short: as §1
[13] = target: Alpha-2B adrenergic receptor (Homo sapiens, UniProt P18089); assay: Displacement of [3H]RX821002 form human recombinant alpha2B adrenergic receptor
[14] = tested on: Mus musculus; assay: Antinociceptive activity against acetic acid-induced writhing in NMRI mouse assessed as number of stretches at 0.01 mg/kg, ip by writhing test; format: functional; conditions: route intraperitoneal
In short: (§3)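 Groups of 8 male NMRI mice (20–24 g). Compound or reference given ip in saline (10 mL/kg) 15 min before ip 0.6% aqueous acetic acid (10 mL/kg). Stretches (back arching, pelvic rotation, hind-limb extension) counted over 10 min, beginning 10 min after acid. ANOVA + Fisher PLSD versus control.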

[15] = target: Alpha-1D adrenergic receptor (Homo sapiens, UniProt P25100); assay: Displacement of [3H]prazosin form human recombinant Alpha-1D adrenergic receptor
[16] = tested on: Mus musculus; assay: Antinociceptive activity against acetic acid-induced writhing in NMRI mouse assessed as number of stretches at 1 mg/kg, ip by writhing test; format: functional; conditions: route intraperitoneal; in short: as §3
[17] = target: 5-hydroxytryptamine receptor 2A (Homo sapiens, UniProt P28223); assay: Displacement of [3H]ketanserin form human recombinant 5HT2A receptor
[18] = target: 5-hydroxytryptamine receptor 1D (Rattus norvegicus, UniProt P28565); assay: Displacement of [3H]5OH-tryptamine rat recombinant 5HT1D receptor
[19] = target: T2, 5-hydroxytryptamine receptor 3A; assay: Displacement of [3H]granisetron from human recombinant 5HT3 receptor
[20] = target: Alpha-1B adrenergic receptor (Homo sapiens, UniProt P35368); assay: Displacement of [3H]prazosin form human recombinant Alpha-1B adrenergic receptor
Alpha-1B adrenergic receptor, sequence (P35368 whole entry): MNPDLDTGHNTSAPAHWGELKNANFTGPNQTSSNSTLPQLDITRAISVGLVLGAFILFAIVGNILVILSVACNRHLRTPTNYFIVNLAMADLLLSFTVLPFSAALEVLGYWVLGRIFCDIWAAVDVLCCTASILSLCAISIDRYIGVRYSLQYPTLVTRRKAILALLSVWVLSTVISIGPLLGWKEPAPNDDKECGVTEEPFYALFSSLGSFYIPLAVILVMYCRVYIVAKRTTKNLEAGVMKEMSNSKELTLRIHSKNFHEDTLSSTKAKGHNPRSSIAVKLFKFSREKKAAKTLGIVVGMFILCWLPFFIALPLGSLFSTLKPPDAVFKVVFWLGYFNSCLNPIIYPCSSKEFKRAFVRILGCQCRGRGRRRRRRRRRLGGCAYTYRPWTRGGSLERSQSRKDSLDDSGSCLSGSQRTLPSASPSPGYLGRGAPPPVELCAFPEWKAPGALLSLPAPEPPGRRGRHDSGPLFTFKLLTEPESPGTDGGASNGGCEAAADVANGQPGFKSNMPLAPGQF

Alpha-2B adrenergic receptor, sequence (P18089 whole entry): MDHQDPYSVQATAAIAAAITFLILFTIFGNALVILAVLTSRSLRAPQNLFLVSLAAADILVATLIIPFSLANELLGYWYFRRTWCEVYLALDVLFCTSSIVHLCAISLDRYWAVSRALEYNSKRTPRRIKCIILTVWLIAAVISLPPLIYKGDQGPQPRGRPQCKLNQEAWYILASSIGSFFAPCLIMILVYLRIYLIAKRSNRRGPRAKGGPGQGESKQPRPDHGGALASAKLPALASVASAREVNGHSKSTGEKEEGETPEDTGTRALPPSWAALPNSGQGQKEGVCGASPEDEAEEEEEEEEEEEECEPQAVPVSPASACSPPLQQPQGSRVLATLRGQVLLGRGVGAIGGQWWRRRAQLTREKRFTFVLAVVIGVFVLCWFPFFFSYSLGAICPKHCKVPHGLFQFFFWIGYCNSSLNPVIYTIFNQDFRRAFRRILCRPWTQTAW
Alpha-2A adrenergic receptor, sequence (P08913 whole entry): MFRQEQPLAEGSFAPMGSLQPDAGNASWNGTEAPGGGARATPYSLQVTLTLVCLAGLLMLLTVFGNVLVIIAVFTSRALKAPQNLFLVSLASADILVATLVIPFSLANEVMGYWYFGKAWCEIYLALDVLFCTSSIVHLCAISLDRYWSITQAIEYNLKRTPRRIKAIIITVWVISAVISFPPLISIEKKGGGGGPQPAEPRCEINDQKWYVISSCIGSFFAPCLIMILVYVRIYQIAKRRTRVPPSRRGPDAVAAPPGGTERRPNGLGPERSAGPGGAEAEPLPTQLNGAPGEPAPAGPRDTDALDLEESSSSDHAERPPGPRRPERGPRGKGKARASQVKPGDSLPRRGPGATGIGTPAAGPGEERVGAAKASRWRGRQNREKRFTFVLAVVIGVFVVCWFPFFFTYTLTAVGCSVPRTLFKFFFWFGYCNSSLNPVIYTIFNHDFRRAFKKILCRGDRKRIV
5-hydroxytryptamine receptor 1D, sequence (P28565 whole entry): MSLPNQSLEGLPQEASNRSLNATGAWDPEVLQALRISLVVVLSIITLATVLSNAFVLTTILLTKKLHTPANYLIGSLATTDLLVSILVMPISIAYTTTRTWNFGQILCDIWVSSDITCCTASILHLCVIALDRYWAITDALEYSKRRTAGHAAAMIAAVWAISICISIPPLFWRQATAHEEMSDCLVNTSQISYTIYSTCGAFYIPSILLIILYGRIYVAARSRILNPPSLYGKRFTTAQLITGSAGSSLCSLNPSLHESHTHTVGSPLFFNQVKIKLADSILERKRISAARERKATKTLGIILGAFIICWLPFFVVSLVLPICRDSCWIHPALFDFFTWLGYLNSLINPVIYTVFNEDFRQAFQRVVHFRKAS
5-hydroxytryptamine receptor 2A, sequence (P28223 whole entry): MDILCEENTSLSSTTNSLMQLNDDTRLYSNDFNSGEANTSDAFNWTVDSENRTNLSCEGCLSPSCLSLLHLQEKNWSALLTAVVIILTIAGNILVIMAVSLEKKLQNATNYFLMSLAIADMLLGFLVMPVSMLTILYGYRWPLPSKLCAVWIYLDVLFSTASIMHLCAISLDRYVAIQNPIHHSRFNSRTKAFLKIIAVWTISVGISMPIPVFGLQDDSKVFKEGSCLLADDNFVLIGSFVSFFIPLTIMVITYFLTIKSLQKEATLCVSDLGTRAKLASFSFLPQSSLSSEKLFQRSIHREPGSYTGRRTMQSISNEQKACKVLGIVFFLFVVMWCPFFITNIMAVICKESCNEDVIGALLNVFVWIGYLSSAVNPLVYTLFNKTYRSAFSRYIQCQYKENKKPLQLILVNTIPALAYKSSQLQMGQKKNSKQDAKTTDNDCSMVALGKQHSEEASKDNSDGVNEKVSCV
Alpha-1D adrenergic receptor, sequence (P25100 whole entry): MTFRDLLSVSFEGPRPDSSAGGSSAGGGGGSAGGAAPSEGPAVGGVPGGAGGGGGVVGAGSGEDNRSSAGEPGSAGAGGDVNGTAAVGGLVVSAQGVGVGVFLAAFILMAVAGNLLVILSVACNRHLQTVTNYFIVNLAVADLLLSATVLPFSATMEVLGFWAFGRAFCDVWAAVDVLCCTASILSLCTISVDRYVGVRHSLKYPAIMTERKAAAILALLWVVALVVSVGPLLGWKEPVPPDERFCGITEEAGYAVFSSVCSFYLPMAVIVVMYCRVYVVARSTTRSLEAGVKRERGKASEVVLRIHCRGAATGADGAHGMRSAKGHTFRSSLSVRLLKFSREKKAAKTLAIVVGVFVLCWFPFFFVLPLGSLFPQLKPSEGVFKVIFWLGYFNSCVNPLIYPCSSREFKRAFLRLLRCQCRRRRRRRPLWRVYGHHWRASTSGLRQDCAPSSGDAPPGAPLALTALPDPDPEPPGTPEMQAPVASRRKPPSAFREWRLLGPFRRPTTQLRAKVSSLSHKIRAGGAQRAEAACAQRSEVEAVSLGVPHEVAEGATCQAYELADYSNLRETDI
5-hydroxytryptamine receptor 4, sequence (O70528 whole entry): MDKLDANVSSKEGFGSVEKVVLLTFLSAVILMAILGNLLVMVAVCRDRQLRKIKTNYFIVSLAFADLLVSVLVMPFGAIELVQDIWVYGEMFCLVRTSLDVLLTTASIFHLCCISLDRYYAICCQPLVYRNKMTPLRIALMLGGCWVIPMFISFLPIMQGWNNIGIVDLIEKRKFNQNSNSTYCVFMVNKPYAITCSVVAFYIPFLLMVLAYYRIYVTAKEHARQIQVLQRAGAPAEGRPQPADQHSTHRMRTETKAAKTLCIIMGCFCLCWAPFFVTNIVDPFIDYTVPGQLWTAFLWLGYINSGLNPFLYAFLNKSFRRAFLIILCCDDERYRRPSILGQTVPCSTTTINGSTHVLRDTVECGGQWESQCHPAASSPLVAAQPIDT
5-hydroxytryptamine receptor 7, sequence (P34969 whole entry): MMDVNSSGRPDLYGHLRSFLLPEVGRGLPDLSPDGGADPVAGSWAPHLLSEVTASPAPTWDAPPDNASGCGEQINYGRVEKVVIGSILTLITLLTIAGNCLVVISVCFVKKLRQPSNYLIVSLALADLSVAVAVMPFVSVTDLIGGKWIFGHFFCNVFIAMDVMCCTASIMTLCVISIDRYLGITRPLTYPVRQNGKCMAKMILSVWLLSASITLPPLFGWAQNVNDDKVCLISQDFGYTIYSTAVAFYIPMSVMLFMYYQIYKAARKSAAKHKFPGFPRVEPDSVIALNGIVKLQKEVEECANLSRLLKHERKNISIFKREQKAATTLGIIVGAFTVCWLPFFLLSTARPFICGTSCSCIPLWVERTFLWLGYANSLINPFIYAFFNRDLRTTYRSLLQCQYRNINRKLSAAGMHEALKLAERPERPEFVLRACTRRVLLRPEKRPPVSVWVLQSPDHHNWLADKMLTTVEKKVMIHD
5-hydroxytryptamine receptor 1B, sequence (P28564 whole entry): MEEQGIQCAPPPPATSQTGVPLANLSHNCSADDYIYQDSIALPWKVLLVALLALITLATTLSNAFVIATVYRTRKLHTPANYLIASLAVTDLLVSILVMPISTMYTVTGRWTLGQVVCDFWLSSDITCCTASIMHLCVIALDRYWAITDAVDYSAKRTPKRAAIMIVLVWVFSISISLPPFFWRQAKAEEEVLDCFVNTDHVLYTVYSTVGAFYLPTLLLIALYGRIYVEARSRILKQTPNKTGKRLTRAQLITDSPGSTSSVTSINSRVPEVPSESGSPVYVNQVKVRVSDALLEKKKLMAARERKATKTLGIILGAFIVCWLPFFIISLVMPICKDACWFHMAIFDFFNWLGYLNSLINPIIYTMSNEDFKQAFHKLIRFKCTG
Alpha-2C adrenergic receptor, sequence (P18825 whole entry): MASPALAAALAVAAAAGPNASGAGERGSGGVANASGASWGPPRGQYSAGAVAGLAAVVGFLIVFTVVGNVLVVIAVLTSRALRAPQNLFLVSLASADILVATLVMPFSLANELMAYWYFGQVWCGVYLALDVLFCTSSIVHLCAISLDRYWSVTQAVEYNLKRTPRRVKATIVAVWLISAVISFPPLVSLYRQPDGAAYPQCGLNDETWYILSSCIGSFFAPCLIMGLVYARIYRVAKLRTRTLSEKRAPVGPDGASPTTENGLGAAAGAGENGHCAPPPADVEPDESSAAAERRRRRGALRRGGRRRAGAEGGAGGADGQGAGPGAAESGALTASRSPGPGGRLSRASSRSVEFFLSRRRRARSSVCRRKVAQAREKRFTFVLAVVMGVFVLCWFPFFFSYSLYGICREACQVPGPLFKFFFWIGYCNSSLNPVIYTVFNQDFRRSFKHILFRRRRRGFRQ

Compound: CCCN1CCC(COc2nc3scc(C)c3n3cccc23)CC1
- IC50 [1]: 72.4 nM
- IC50 [2]: > 1000 nM
- IC50 [3]: 282 nM
- IC50 [4]: > 10000 nM
- IC50 [5]: 741 nM
- Ki [6]: 1.74 nM
- IC50 [7]: 891 nM
- Activity [8]: inactive
- Activity [9]: Toxic
- IC50 [10]: 385 nM
- Activity [11]: inactive
- Activity [12]: Toxic
- IC50 [13]: 955 nM
- Activity [14]: 17.2
- IC50 [15]: 204 nM
- Activity [16]: 7.6
- IC50 [17]: > 10000 nM
- IC50 [18]: 4570 nM
- IC50 [19]: 6.92 nM
- IC50 [20]: 145 nM
